Laboratory results as given in publication PMC4002123 (Journal of Medicinal Chemistry, 2014).
Entries after “also recorded” stand apart in the source; their conditions may differ.

How the values were obtained:
HeLa cells [1] = assay: Antiproliferative assay; format: cell-based, human; settings: read-out: growth inhibition IC50, HeLa, 72 h
Method in brief: (§1)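 Seeded at 5 × 10^3 cells/well and grown 24 h. Medium then replaced with fresh medium holding test compound at a range of concentrations; DMSO below 0.25%. Incubated at 37 °C for 72 h. Resazurin added for 2 h, then fluorescence read at ex 560 / em 590 nm.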

A549 cells = assay: Antiproliferative assay; format: cell-based, human; settings: read-out: growth inhibition IC50, A549; A549, 72 h
Method in brief: as §1

MDA-MB-231 cells [2] = assay: Antiproliferative assay; format: cell-based, human; settings: read-out: growth inhibition IC50, MDA-MB-231; MDA-MB-231, 72 h
Method in brief: as §1

MDA-MB-231 cells [3] = assay: Immunofluorescence of interphase microtubules, MDA-MB-231; format: cell-based, human; settings: 1 μM, 24 h
Method in brief: (§2)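 Cells grown on chamber slides and exposed to DMSO vehicle or test compound, then fixed in 3.7% formaldehyde and permeabilised for 4 min with 0.1% Triton X-100 in PBS. Blocked 1 h in PBS/1% BSA with calf serum. Stained with mouse anti-β-tubulin (1:200), then Alexa 488 goat anti-mouse (1:200) for 2 h at room temperature. Imaged by fluorescence microscopy.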

[4] = Mouse plasma concentrations after single oral dose; format: in vivo; settings: mice, single oral dose 5 mg/kg
Method in brief: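 Female C57BL/6 mice dosed once by oral gavage at 5 mg/kg, test compound dissolved in ethanol and given in PBS. Blood drawn from orbital sinus at 1, 3, 6 and 24 h after dosing. Each group of mice sampled only once.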

[5] = tested on: chick embryo chorioallantoic membrane; assay: Chick embryo chorioallantoic membrane; format: in vivo; settings: collagen plug with bFGF + VEGF (BV), scored 4 days after treatment
Method in brief: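 Fertilized chick eggs incubated 3 days at 37.5 °C, then shell-free in covered weighboats for 10 more days. Collagen onplants (2.1 mg/mL rat tail collagen, 10 ng/plug bFGF, 30 ng/plug VEGF) with or without test compound placed on CAM over nylon mesh; four per egg, at least three eggs. After 4 days, plugs on surviving embryos imaged and scored blind 0–3; means ± SEM.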

HeLa cells [6] = assay: Immunofluorescence of interphase microtubules, HeLa; format: cell-based, human; settings: 1 μM, 24 h
Method in brief: as §2

bovine brain tubulin = assay: Tubulin polymerization assay in vitro; format: biochemical; settings: compared to vehicle
[7] = tested on: colchicine binding site of tubulin; assay: Competitive LC-MS/MS binding assay, colchicine binding site; settings: colchicine 1.2 μM, tubulin 1.3 mg/mL, 37 °C, 1 h; highest value reached

Row | Molecule | IC50 (HeLa cells [1]) [µM] | IC50 (A549 cells) [µM] | IC50 (MDA-MB-231 cells [2]) [µM] | effect on interphase microtubule network (MDA-MB-231 cells [3]) | peak plasma concentration [4] | inhibition of new vessel growth (angiogenesis score, scale 0-3) [5] | effect on interphase microtubule network (HeLa cells [6]) | inhibition of tubulin polymerization (bovine brain tubulin; compound at 1 μM) | inhibition of tubulin polymerization (bovine brain tubulin; compound at 10 μM) | plasma concentration at 6 h [4] | plasma concentration at 24 h [4] | relative binding capacity, % of colchicine binding [7] [%]
1 | 5-Bromo-2-(3,4,5-trimethoxyphenyl)pyridine [2e] | 14 ± 0.3 | > 25 | 12.05 ± 0.02 |  |  |  |  |  |  |  |  | 
2 | COc1ccc(-c2cccc(-c3ccc(OC)cc3OC)n2)cc1 [4h, 2-(2,4-Dimethoxyphenyl)-6-(4-methoxyphenyl)pyridine] |  |  |  | dramatic reduction of the interphase microtubule network | lower peak concentrations than CA-4 | inhibition of new vessel growth | dramatic reduction of the interphase microtubule network | failed to inhibit tubulin polymerization | remained ineffective against tubulin polymerization |  |  | 
3 | 2-Methoxy-5-(6-(3,4,5-trimethoxyphenyl)pyridine-2-yl)phenol [4t] | 0.0047 ± 0.0009 | 2.64 ± 0.38 | 0.069 ± 0.0028 |  | lower peak concentrations than CA-4 | inhibition of new vessel growth; also recorded: scored significantly lower than the positive control (BV) |  | failed to inhibit tubulin polymerization | 32% |  |  | 
4 | COc1ccc(/C=C\c2cc(OC)c(OC)c(OC)c2)cc1O [CA-4, Combretastatin-A4, reference compound] |  |  |  | very similar loss of the microtubule network |  | inhibition of new vessel growth | very similar loss of the microtubule network |  | nearly completely blocked tubulin polymerization | no longer detectable | no longer detectable | 78
5 | COc1ccc(-c2cccc(-c3ccc(OC)c(O)c3)n2)c(OC)c1 [4s, 5-(6-(2,4-Dimethoxyphenyl)pyridine-2-yl)-2-methoxyphenol] |  |  |  |  |  | inhibition of new vessel growth; also recorded: scored significantly lower than the positive control (BV) |  | failed to inhibit tubulin polymerization |  | dropping rapidly | below detection limit | 
6 | 2-(2,4-Dimethoxyphenyl)-6-(2,5-dimethoxyphenyl)pyridine [4m] | 0.034 ± 0.002 | 0.33 ± 0.01 | 0.034 ± 0.004 |  |  |  |  |  |  |  |  | 
7 | 5-Bromo-2-(2,4-dimethoxyphenyl)pyridine [2f] | > 25 | > 100 | > 100 |  |  |  |  |  |  |  |  | 
